Reference: ChEMBL document CHEMBL4732206, “Novel diaryl-2H-azirines: Antitumor hybrids for dual-targeting tubulin and DNA” (Eur J Med Chem, 2021)
Active and inactive are the calls of the source. The calls are words filed in the database; no cut-off is given here.

How the values were obtained:
HeLa [1] = assay: Induction of apoptosis in human HeLa cells assessed as late apoptotic cells at 4 uM incubated for 48 hrs by annexin-V-FITC and PI staining based flow cytometry analysis (reference value: 0.23 %); format: functional
HeLa [2] = assay: Induction of apoptosis in human HeLa cells assessed as upregulation of PARP cleavage by Western blot analysis; format: functional, cell-based; details: dose 2-8 µM
Method in brief: (§1)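 HeLa cells were treated with graded concentrations or DMSO, washed in PBS and lysed. Protein was measured by BCA, separated by SDS-PAGE and transferred to PVDF. Membranes were blocked in 5% BSA/TBST, incubated with primary antibodies overnight at 4 °C, then with HRP secondary antibodies. Bands were detected by chemiluminescence.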

HUVEC = assay: Antiangiogenic activity in HUVEC assessed as disruption of capillary structure incubated for 12 hrs by matrigel-based microscopic analysis; format: functional, cell-based; details: Homo sapiens, dose 75-150 nM
Method in brief: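 Matrigel polymerized at 37 °C for 2 h, then HUVECs in DMEM were seeded on it. Cells were treated with a range of compound concentrations or DMSO vehicle for 12 h at 37 °C. Capillary-like tubes were photographed through an inverted microscope.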

HeLa [3] = assay: Induction of apoptosis in human HeLa cells assessed as viable cells at 1 uM incubated for 48 hrs by annexin-V-FITC and PI staining based flow cytometry analysis (reference value: 97.34 %); format: functional; details: read-out: Activity
Tubulin (Homo sapiens) = Tubulin (Homo sapiens) (UniProt P68371+Q9H4B7+P0DPH7+P68366+Q13509+Q71U36+P04350+Q3ZCM7+P07437+P68363+Q9BQE3+Q6PEY2+Q13885+Q9BVA1+Q9BUF5); assay: Inhibition of tubulin polymerization in human HeLa cells assessed as shrink in cell border at 100 to 200 nM incubated for overnight by DAPI staining based immunofluorescence assay; details: dose 100-200 nM
Method in brief: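 HeLa cells were treated overnight with a range of concentrations or DMSO. Cells were fixed in methanol, permeabilized with 0.1% Triton X-100 and blocked in 3% BSA for 1 h. They were stained with α-tubulin monoclonal antibody overnight at 4 °C, then Alexa 488 secondary antibody, with DAPI counterstain for 10 min. Images were taken by confocal microscopy.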

[4] = Toxicity in Balb/c mouse xenografted with human A2780 cells assessed as effect on body weight at 25 to 50 mg/kg administered every two days; format: organism-based; details: in vivo, dose 25-50 mg/kg
Method in brief: (§2)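 Nude mice carried A2780 cells implanted in PBS in the right flank. When tumors reached 100 mm³, mice were randomized into four groups (n = 10): vehicle, 25 or 50 mg/kg test compound, and PTX 10 mg/kg. Dosing was every two days; vehicle was 10% castor oil and 10% DMSO in PBS. Volume (π/6 × length × width²) and body weight were measured by caliper and scale at each dose. Tumors were excised and weighed at the end.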

Jurkat [5] = assay: Induction of DNA damage in human Jurkat cells assessed as upregulation of GADD45alpha protein expression incubated for 48 hrs by Western blot analysis; format: functional, cell-based; details: dose 2-8 µM
HeLa [6] = assay: Induction of apoptosis in human HeLa cells assessed as early apoptotic cells at 8 uM incubated for 48 hrs by annexin-V-FITC and PI staining based flow cytometry analysis (reference value: 2.25 %); format: functional
A2780 [7] = assay: Antitumor activity against human A2780 cells xenografted in Balb/c mouse assessed as tumor growth inhibition administered every two days by caliper analysis; format: functional; details: dose 25-50 mg/kg; method in brief: as §2
HeLa [8] = assay: Induction of apoptosis in human HeLa cells assessed as necrotic cells at 4 uM incubated for 48 hrs by annexin-V-FITC and PI staining based flow cytometry analysis (reference value: 0.18 %); format: functional
HeLa [9] = assay: Induction of apoptosis in human HeLa cells assessed as viable cells at 8 uM incubated for 48 hrs by annexin-V-FITC and PI staining based flow cytometry analysis (reference value: 97.34 %); format: functional; details: read-out: Activity
HeLa [10] = assay: Induction of apoptosis in human HeLa cells assessed as necrotic cells at 1 uM incubated for 48 hrs by annexin-V-FITC and PI staining based flow cytometry analysis (reference value: 0.18 %); format: functional
[11] = Toxicity in Balb/c mouse xenografted with human A2780 cells assessed as adverse effect at 25 to 50 mg/kg administered every two days; format: organism-based; details: in vivo, dose 25-50 mg/kg
HeLa [12] = assay: Induction of apoptosis in human HeLa cells assessed as viable cells at 4 uM incubated for 48 hrs by annexin-V-FITC and PI staining based flow cytometry analysis (reference value: 97.34 %); format: functional; details: read-out: Activity
HeLa [13] = assay: Induction of apoptosis in human HeLa cells assessed as early apoptotic cells at 4 uM incubated for 48 hrs by annexin-V-FITC and PI staining based flow cytometry analysis (reference value: 2.25 %); format: functional
HeLa [14] = assay: Induction of apoptosis in human HeLa cells assessed as early apoptotic cells at 2 uM incubated for 48 hrs by annexin-V-FITC and PI staining based flow cytometry analysis (reference value: 2.25 %); format: functional
HeLa [15] = assay: Induction of apoptosis in human HeLa cells assessed as necrotic cells at 2 uM incubated for 48 hrs by annexin-V-FITC and PI staining based flow cytometry analysis (reference value: 0.18 %); format: functional
HeLa [16] = assay: Induction of apoptosis in human HeLa cells assessed as upregulation of p53 protein expression by Western blot analysis; format: functional, cell-based; details: dose 2-8 µM; method in brief: as §1
A549 = assay: Antiproliferative activity against human A549 cells assessed as reduction in cell viability incubated for 48 hrs by MTT assay; format: functional, cell-based; details: A549, 48 h
Method in brief: (§3)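 Cells were grown in DMEM with 10% FBS and penicillin/streptomycin at 37 °C and 5% CO2. They were seeded for 24 h, then treated with graded concentrations for 48 h. MTT (5 mg/mL) was added for a further 4 h at 37 °C. Formazan was dissolved in DMSO and absorbance read at 570 nm. IC50 was taken from the concentration-response curve.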

A2780 [17] = assay: Antiproliferative activity against human A2780 cells assessed as reduction in cell viability incubated for 48 hrs by MTT assay; format: functional, cell-based; details: A2780, 48 h; method in brief: as §3
HeLa [18] = assay: Induction of apoptosis in human HeLa cells assessed as late apoptotic cells at 2 uM incubated for 48 hrs by annexin-V-FITC and PI staining based flow cytometry analysis (reference value: 0.23 %); format: functional
HeLa [19] = assay: Induction of cell cycle arrest in human HeLa cells assessed as upregulation of cyclinB1 protein expression at 0.8 to 3.2 uM by Western blot analysis; format: functional, cell-based; details: dose 0.8-3.2 µM; method in brief: as §1
Jurkat [20] = assay: Induction of DNA damage in human Jurkat cells assessed as upregulation of Bax protein expression incubated for 48 hrs by Western blot analysis; format: functional, cell-based; details: dose 2-8 µM
HCT-116 = assay: Antiproliferative activity against human HCT-116 cells assessed as reduction in cell viability incubated for 48 hrs by MTT assay; format: functional, cell-based; details: HCT-116, 48 h; method in brief: as §3
HeLa [21] = assay: Induction of cell cycle arrest in human HeLa cells assessed as increase in accumulation of cells at G2/M phase incubated for 24 hrs by PI staining based flow cytometry analysis; format: functional; details: dose 0.4-3.2 µM
Method in brief: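 HeLa cells were grown for 24 h, then treated with graded concentrations or DMSO for 24 h. Cells were fixed in 75% ethanol at −20 °C overnight, treated with RNase A and stained with PI in PBS in the dark at room temperature. DNA content was measured by flow cytometry.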

In the case of `COc1ccc(C2N=C2c2cc(OC)c(OC)c(OC)c2)cc1F` (stereo not given), the Activity (HeLa [1]) is reported as 7.52%, the Activity (HeLa [2]) is reported as “Dose-dependent effect” and the Activity (HUVEC) is reported as “Dose-dependent effect”. For the same molecule, the viability at 1 µM (HeLa [3]) was 95.5%, the inhibition (Tubulin (Homo sapiens)) was “Active” and the Activity [4] was “Non-Toxic”. For the same molecule, the Activity (Jurkat [5]) was “Dose-dependent effect”, the Activity (HeLa [6]) was 50.47% and the TGI (A2780 [7]) was “Dose-dependent effect”. For the same molecule, the Activity (HeLa [8]) was 0.56%, the viability at 8 µM (HeLa [9]) was 39.6% and the Activity (HeLa [10]) was 0.28%. The Activity [11] was “Non-Toxic”, the viability at 4 µM (HeLa [12]) was 63.5% and the Activity (HeLa [13]) was 28.43%. For the same molecule, the Activity (HeLa [14]) was 18.98%, the Activity (HeLa [15]) was 0.65% and the Activity (HeLa [16]) was “Dose-dependent effect”. The IC50 (A549) was 1190 nM, the IC50 (A2780 [17]) was 160 nM and the Activity (HeLa [18]) was 5.72%. For the same molecule, the Activity (HeLa [19]) was “Active”, the Activity (Jurkat [20]) was “Dose-dependent effect” and the IC50 (HCT-116) was 630 nM. The Activity (HeLa [21]) was “Dose-dependent effect”.
